# Source: ChEMBL document CHEMBL4049426, “Identification of the Clinical Candidate (R)-(1-(4-Fluorophenyl)-6-((1-methyl-1H-pyrazol-4-yl)sulfonyl)-4,4a,5,6,7,8-hexahydro-1H-pyrazolo[3,4-g]isoquinolin-4a-yl)(4-(trifluoromethyl)pyridin-2-yl)methanone (CORT125134): A Selective Glucocorticoid Receptor (GR) Antagonist” (J Med Chem, 2017)
# Active and inactive are the calls of the source. No cut-off for these calls is given here.
# Key:
# [1] = target: Cytochrome P450 2C9 (Homo sapiens, UniProt P11712); test: Time-dependent inhibition of CYP2C9 (unknown origin); assay type: ADME
# Chain of Cytochrome P450 2C9 (P11712 whole entry): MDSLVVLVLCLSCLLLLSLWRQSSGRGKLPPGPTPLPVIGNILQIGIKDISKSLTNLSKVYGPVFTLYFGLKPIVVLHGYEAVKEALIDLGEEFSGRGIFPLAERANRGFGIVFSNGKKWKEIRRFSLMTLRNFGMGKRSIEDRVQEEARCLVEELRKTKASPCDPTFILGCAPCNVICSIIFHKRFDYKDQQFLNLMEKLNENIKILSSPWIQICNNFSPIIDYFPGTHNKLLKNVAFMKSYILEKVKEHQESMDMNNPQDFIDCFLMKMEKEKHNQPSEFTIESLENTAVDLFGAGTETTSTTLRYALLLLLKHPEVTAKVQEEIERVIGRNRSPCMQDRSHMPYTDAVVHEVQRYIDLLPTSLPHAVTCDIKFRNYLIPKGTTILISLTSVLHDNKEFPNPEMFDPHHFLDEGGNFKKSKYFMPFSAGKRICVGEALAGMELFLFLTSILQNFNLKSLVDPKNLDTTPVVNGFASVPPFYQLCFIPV
# [2] = target: T1, Glucocorticoid receptor (Homo sapiens, UniProt P04150); test: Antagonist activity at glucocorticoid receptor in human HepG2 cells assessed as inhibition of dexamethasone-induced tyrosine amino transferase activity preincubated for 30 mins followed by dexamethasone addition measured after 20 hrs; assay type: cell-based
# T1 sequence (P04150 whole entry): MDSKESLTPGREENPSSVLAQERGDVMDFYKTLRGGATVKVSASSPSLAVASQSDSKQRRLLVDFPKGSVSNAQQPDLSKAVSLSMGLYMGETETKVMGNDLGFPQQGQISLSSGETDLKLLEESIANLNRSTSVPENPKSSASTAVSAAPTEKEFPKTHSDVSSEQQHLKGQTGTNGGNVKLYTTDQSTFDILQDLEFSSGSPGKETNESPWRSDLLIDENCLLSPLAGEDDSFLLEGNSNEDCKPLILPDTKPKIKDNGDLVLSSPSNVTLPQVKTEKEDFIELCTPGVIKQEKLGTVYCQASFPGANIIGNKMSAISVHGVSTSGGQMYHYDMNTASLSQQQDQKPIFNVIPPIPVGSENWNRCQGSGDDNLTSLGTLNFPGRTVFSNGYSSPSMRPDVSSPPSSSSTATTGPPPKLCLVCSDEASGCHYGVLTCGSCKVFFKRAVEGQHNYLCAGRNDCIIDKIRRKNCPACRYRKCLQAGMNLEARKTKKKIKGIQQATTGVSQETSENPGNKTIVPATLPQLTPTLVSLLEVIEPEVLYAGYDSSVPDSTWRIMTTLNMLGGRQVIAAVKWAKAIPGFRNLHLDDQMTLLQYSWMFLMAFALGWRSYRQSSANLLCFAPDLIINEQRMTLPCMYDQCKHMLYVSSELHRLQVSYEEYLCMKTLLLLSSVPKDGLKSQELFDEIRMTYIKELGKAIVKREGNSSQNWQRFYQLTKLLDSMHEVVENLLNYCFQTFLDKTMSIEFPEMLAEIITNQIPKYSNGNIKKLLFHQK
# [3] = target: T2, Glucocorticoid receptor (Rattus norvegicus) (UniProt P06536); test: Partial agonist activity at rat glucocorticoid receptor in primary hepatocytes assessed as induction of tyrosine amino transferase activity at 10 uM measured after 20 hrs; assay type: cell-based
# T2 sequence (whole entry): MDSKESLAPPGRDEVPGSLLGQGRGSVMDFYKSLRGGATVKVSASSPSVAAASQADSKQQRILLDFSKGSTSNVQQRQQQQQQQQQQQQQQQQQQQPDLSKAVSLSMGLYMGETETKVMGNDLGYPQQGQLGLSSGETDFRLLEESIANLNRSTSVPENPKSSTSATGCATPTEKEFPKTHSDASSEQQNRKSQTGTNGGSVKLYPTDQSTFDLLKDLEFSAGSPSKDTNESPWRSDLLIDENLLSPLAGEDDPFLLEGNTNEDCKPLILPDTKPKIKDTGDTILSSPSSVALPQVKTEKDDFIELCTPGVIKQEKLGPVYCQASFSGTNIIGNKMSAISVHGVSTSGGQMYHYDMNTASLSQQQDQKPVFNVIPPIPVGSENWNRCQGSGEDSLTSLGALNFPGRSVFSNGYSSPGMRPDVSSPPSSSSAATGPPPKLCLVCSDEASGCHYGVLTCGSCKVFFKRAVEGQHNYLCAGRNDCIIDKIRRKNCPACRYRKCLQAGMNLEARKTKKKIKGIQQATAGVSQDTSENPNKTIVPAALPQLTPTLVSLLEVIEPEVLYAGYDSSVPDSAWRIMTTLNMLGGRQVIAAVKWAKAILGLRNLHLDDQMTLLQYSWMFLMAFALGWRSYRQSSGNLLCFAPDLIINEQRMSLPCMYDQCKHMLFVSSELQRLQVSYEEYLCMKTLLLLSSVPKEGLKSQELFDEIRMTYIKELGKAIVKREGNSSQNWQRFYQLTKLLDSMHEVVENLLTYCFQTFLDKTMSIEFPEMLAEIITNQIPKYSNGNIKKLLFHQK
# [4] = Oral bioavailability in Sprague-Dawley CD-1 rat plasma at 5 mg/kg administered through gavage measured up to 24 hrs by LC/MS analysis; assay type: ADME, organism-based
# In short: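 Jugular-catheterized male Sprague Dawley CD-1 rats (220-250g). Oral arm: five rats, 5mg/kg gavage, 1mg/mL in DMSO:0.5% methylcellulose 10:90, 5mL/kg, sampled pre-dose and 0.25-24 h. i.v. arm: three rats, 1mg/kg, 0.5mg/mL in DMSO:PEG400:propylene glycol 10:45:45, sampled pre-dose and 0.08-24 h. Plasma by LC/MS.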
smiles,measurement,setting,value
Cn1cc(S(=O)(=O)N2CCC3=Cc4c(cnn4-c4ccc(F)cc4)C[C@]3(C(=O)c3cc(C(F)(F)F)ccn3)C2)cn1 [RELACORILANT],TDI,[1],Not Active
same,Ki,[2],7.2 nM
same,Activity,[3],Active
same,bioavailability,[4],89%
